UBC9 SUMO inh – inhibitors of in vitro SUMOylation cascade, primary screen, biochemical, HTRF, uHTS; inhibition, % at 35 µM; 290,000 compounds, 0.36% hits; SUMO-conjugating enzyme UBC9 (Homo sapiens), P63279; HTRF SUMOylation assay, SAE1/SAE2 + UBC9; in the data active means inhibition above about 50%, passing the limit was not always enough
Target sequence (P63279 whole entry, looked up): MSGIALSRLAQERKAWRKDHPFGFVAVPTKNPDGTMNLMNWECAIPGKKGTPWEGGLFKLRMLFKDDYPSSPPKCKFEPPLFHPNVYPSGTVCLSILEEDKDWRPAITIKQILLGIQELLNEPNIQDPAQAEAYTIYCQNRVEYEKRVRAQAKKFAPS
HCV core dimer – inhibitors of HCV core protein dimerization, primary screen, biochemical, TR-FRET, high-throughput; TR-FRET GST/Flag-core106 dimerization, 1536-well; inhibition, % at 5 µM; 300,000 compounds, 0.33% hits; AID 1899, 2009;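 active means inhibition above the mean of all tested compounds plus 3 SD, set per screening campaign, cut at about 45% in these data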
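System – GST-tagged and Flag-tagged HCV core protein residues 1-106 · Repeats – one well for each compound · Technique – TR-FRET 671 and 617 nm emission · Doses – one concentration, 5 µM, in 0.5% DMSO · Times – 4 h, 22.5 °C incubation · Also added – Eu donor and XL665 acceptor anti-tag antibodies · Measure – percent inhibition of core106 dimerization signal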
EBNA-1 inhibitor – EBNA-1 DNA-binding inhibitors, primary screen, biochemical, fluorescence polarization. inhibition, % at 14.8 µM. 300,000 compounds, 0.34% hits; in the data active means inhibition above about 28%
ZTA DNA inh – counter-screen for EBNA-1 inhibitors: inhibitors of Epstein-Barr virus ZTA. P03206. ZTA-DNA binding, fluorescence polarization. inhibition, % at 11 µM. 320,000 compounds, 0.15% hits; in the data active means inhibition above about 33%
Target sequence (P03206 whole entry, looked up): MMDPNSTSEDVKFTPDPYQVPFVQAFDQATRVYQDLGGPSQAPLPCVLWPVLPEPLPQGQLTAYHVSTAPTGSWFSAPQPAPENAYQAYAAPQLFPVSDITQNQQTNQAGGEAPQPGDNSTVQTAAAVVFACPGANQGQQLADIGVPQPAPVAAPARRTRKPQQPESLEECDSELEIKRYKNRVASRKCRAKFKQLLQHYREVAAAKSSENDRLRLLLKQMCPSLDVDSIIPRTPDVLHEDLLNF
HCV NS3 hel inh – inhibitors of HCV NS3 helicase, primary screen, biochemical, Cy5 molecular beacon fluorescence | Hepatitis C virus NS3 helicase | NS3 helicase DNA unwinding | inhibition, % at 10.9 µM | 290,000 compounds, 0.56% hits;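 active means inhibition above the mean of all tested compounds plus 3 SD, set per campaign, cut at about 35% in these data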;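 further: 0% = DMSO wells and 100% = thioflavine S control wells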
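Control set: DMSO versus 110 µM thioflavine S; Material: NS3 helicase fragment of HCV; Measured by: Cy5 fluorescence at 0 and 60 min, beacon hairpin quenching; Read-out basis: percent inhibition from t60/t0 fluorescence ratio; Times: reaction time 60 min, 25 °C; Repeats: single replicate; Compound dosing: single dose, 10.9 µM nominal final, DMSO 0.8% final.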
EBNA-1 confirm – EBNA-1 DNA-binding inhibitors, retest, confirmation, biochemical, fluorescence polarization, triplicate | inhibition, % at 14.8 µM | shares compounds with EBNA-1 inhibitor | 830 compounds, 35% hits | Recombinant EBNA-1 DBD, Cy5-DNA fluorescence polarization;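 active means mean inhibition across replicates above a set limit taken from the earlier primary screen, cut at about 28% in these data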;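 further: plate controls were EBNA-1 protein with DMSO for no effect and wells lacking EBNA-1 for full effect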
ZTA DNA inh trip – EBV Zta DNA binding inhibitors, counter-screen for EBNA-1 inhibitor project, biochemical, fluorescence polarization, triplicate; AID 2328, 2010; inhibition, % at 11.1 µM; Zta-ZRE DNA binding, Cy5 fluorescence polarization; shares compounds with EBNA-1 inhibitor; 830 tested, under 10 active;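 active means mean inhibition over triplicates above a set limit taken from the primary EBNA-1 screen, cut at about 37% in these data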;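 further: purified full length Zta protein with Cy5 labeled ZRE DNA probe; 0% = Zta with DMSO and 100% = wells lacking Zta protein; inhibitors lower polarization by freeing the labeled DNA probe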
* marks the source's active call; other numbers are inactive results; nt = no result given. Compounds with a hit are over-represented: about 1.4% of the library has one in this group of screens.

SMILES	UBC9 SUMO inh	HCV core dimer	EBNA-1 inhibitor	ZTA DNA inh	HCV NS3 hel inh	EBNA-1 confirm	ZTA DNA inh trip
COc1cccc(Nc2nnc(SCn3nnc4ccccc4c3=O)s2)c1	-2.6	5.6	43.1*	4.3	1.8	37.8*	15.9
C=CC1CN(C(=O)OCC(Cl)(Cl)Cl)C2CC3c4ccc(OC)cc4NC3C3CC1C2CO3 (stereo not drawn)	nt	3.9	0.0	10.0	nt	nt	nt
Cc1ccc(C(=O)COC(=O)CNC(=O)c2ccc(N3C(=O)c4ccccc4C3=O)cc2)cc1C	8.3	-0.5	29.0*	11.4	-1.6	9.7	5.7
COC(=O)c1cc(Nc2cc(C)c3ccc(O)cc3n2)cc(C(=O)OC)c1	-1.3	6.3	38.5*	-8.8	-6.3	48.1*	3.5
NS(=O)(=O)c1ccc(NC(=O)c2ccc(S(=O)(=O)N3CCc4ccccc43)cc2)cc1	19.9	57.6*	93.9*	-16.1	-16.7	0.1	15.2
O=C(CN1CCN(C(=O)c2cccc(-n3cnnn3)c2)CC1)Nc1ccccc1Cl	nt	nt	nt	-10.5	nt	nt	nt
O=C(NCCCCNC(=O)c1ccc(Br)s1)c1ccc(Br)s1	-33.6	-10.8	46.0*	25.3	-2.9	11.1	9.7
CN(C)C(=O)c1ccc(NC(=O)CSc2nnc(-c3cccs3)n2N)cc1	nt	nt	nt	-18.2	nt	nt	nt
COc1cc(/C=C/C(=O)OCC(=O)N(C)C2CCS(=O)(=O)C2)ccc1OC(F)F (stereo not drawn)	1.0	7.2	-4.0	0.8	4.9	nt	nt
Cc1c(C)c2cc(Cl)c(O)c(CN3CCCC(C)C3)c2oc1=O (stereo not drawn)	45.3	3.9	-2.7	-19.1	3.2	nt	nt
COCCNC(=O)c1ccc(-n2c(SCc3cc(F)ccc3F)nc3ccccc3c2=O)cc1	12.0	5.7	39.6*	-8.0	-1.0	9.3	-4.5
Cc1c(C=Nc2ccc(S(=O)(=O)N(C)C)cc2)c(O)[nH]c(=O)c1C#N	nt	-7.2	-0.1	-2.9	nt	nt	nt
C#CCOCCOCCOCCNc1nc(N2CCN(C(=O)CCCCCCCCCCNC(=O)Cn3cc(C[C@@H](C)O)nn3)CC2)nc(N2CCN(C(=O)CCCCCCCCCCNC(=O)[C@H](CO)n3cc(CCCSC)nn3)CC2)n1	nt	5.7	18.3	2.8	nt	nt	nt
O=C(CNC(=O)c1ccc(N2C(=O)c3ccccc3C2=O)cc1)OCC(=O)c1ccc(Cl)cc1	16.1	13.8	35.9*	6.3	-4.0	15.1	9.0
O=C(N/N=C/c1ccc(F)cc1)c1cc(-c2ccc3c(c2)OCO3)n[nH]1	19.9	4.1	32.1*	-2.2	-8.4	16.1	4.2
Cc1ccc(N2CC(C(=O)Nc3nnc(SCC(=O)Nc4cc(C)on4)s3)CC2=O)cc1 (stereo not drawn)	10.5	27.8	34.4*	11.4	11.6	8.6	-4.1
CC1CN(C(=O)CCC(=O)NCCCN2CCN(Cc3ccccc3)CC2)c2cc(Cl)ccc2O1 (stereo not drawn)	2.4	-10.6	-6.9	2.1	-17.0	nt	nt
Cc1cc2nc(-c3cccc(NC(=O)c4ccc(Br)o4)c3)oc2cc1C	-6.8	10.9	50.9*	1.8	-2.3	15.2	-2.5
O=C(N/C(=C\c1ccccc1)C(=O)N1CCOCC1)c1cccc(Br)c1	2.0	0.9	-8.4	-1.6	7.9	nt	nt
Cc1ccc(-c2csc(NC(=O)CSc3ncn(-c4ccccc4)n3)n2)cc1	-5.6	20.5	40.5*	14.2	-3.7	-0.4	-1.5
C=CCn1c(SCC(=O)NC(=O)NCc2ccco2)nc2sc(C)c(C)c2c1=O	20.4	11.2	46.9*	9.1	-0.3	31.7*	2.3
O=C(Nc1nnc(CC(c2ccccc2)c2ccccc2)s1)c1ccco1	20.4	4.1	37.4*	-13.3	-2.8	18.2	5.3
CCN(CC(=O)Nc1ccc(OC)cc1)C(=O)Cc1coc2cc(C)c(C)cc12	nt	nt	nt	-22.2	nt	nt	nt
COc1ccc(NC(=O)/C(=C\c2ccco2)NC(=O)c2ccco2)cc1	-2.7	10.3	4.7	-1.5	3.5	nt	nt
N#Cc1c2c(c(NCc3ccco3)n3c1nc1ccccc13)CCC2	10.2	13.6	-9.4	2.4	4.0	nt	nt
